Hits are enriched below; roughly 2.6% of the tested compounds scored in any of these assays.
OX1R antag-1 = antagonists of human orexin 1 receptor (OX1R); actives 1.8% (n = 330,000); inhibition, % at 6.6 µM; OX1R-expressing cells, FRET antagonist read-out; O43613; in the data active = inhibition mostly above about 38%, no sharp cut-off; inactive = mostly below about 40%;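 note: 0% = agonist challenge alone and 100% = reference antagonist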
OXTR potentiator = human OXTR potentiation. P30559. actives 0.061% (n = 320,000). CHO-OTR cells, Fluo-8 calcium fluorescence, potentiator mode; 0% = oxytocin EC15, 100% = EC100. activation, % at 3 µM. AID 2445;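 active = activation above that plate's cutoff, the mean activation of tested compounds plus 3 SD, cut at about 6.6% in these data, passing the limit was not always enough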;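 note: 100% uses oxytocin at 75 nM as the full agonist control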
Target sequence (P30559 whole entry, looked up): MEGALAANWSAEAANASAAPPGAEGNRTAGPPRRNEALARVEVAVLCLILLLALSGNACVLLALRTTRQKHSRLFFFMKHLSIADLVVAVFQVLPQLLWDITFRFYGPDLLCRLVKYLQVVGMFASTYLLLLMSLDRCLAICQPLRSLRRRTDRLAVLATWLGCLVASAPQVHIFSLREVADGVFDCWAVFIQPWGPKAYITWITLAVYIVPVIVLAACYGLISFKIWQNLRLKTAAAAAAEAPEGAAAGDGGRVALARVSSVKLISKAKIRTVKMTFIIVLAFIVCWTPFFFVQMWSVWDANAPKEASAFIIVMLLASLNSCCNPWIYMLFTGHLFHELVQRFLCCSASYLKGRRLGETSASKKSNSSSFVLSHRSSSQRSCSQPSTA
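assay system = CHO-OTR cells, human receptor | schedule = compound 6 min at room temperature before oxytocin, 100 s read | detection = Fluo-8 intracellular calcium fluorescence, ex 470-495, em 515-575 nm | evaluation = normalized max/min fluorescence ratio, % activation | control set = EC15 oxytocin alone as 0%, 75 nM oxytocin (EC100) as 100%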
OXTR ag = human OXTR agonism; P30559; CHO-OTR cells, Fluo-8 calcium fluorescence; normalized: DMSO 0%, oxytocin 100%; activation, % at 3 µM; actives 0.32% (n = 320,000);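 active = activation above the mean of all tested compounds plus 3 SD, cutoff set per screening run, cut at about 20% in these data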;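 note: peak over basal fluorescence ratio from a 100 s FLIPR kinetic read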
CHO parental Ca = signal in parental CHO cells, OX1R antagonist counter-screen. parental CHO-K1, ATP-induced calcium, Fluo-8 fluorescence. AID 463079. actives 0.63% (n = 330,000). inhibition, % at 5.6 µM;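 active = inhibition above that plate's mean sample inhibition plus 3 SD, cut at about 26% in these data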;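 note: 0% = ATP-challenged DMSO wells and 100% = DMSO wells without ATP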
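test system = CHO parental line | reagent = ATP stimulus | measured by = intracellular calcium via Fluo-8 no-wash fluorescent dye | control set = ATP and no-ATP DMSO wells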
OX1R antag-2 = blocks the human orexin 1 receptor; CHO/OX1R cells, Fluo-8 calcium fluorescence, orexin A; O43613; actives 0.43% (n = 330,000); inhibition, % at 5 µM;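 active = inhibition above its plate's threshold, mean inhibition of all tested compounds on the plate plus 3 SD, cut at about 37% in these data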;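 note: 0% = orexin A challenge wells and 100% = SB-334867-A antagonist wells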
V1R ag counter = counter-screen for oxytocin receptor agonists: human V1a receptor agonists. P37288. CHO-V1R cells, Fluo-8 calcium fluorescence, agonist mode; 0% DMSO, 100% 3 nM vasopressin. activation, % at 3 µM. actives 0.25% (n = 320,000);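 active = activation above the mean activation of all tested compounds plus 3 SD, per screening run, cut at about 20% in these data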;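 note: signal is peak over basal fluorescence ratio across a 100 second FLIPR read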
The depositor's hits bear a star.

SMILES	OX1R antag-1	OXTR potentiator	OXTR ag	CHO parental Ca	OX1R antag-2	V1R ag counter
O=C(O)c1sccc1Oc1ccc(NS(=O)(=O)c2ccc(Cl)cc2)cc1	-3	-5	0	-2	-8	1
COc1cccc(/C=N/Nc2nnc3c(n2)[nH]c2ccccc23)c1OC	45*	-9	-2	-13	2	-3
Cc1cc(OCc2cc(C(=O)N3CCC(Oc4cccnc4)CC3)no2)cc(C)c1Cl	23	-18	5	56*	30	8
COc1ccc(Nc2cc(NCCCO)c([N+](=O)[O-])c3nonc23)cc1	49*	-8	-2	-16	-6	-1
CC(C)(C)c1csc(N/N=C/c2ccc(O)cc2)n1	-5	-17	2	-1	-4	1
CC(C)CNC(=S)Nc1ccc(Oc2ccccc2)cc1	12	-6	5	-10	-4	5
O=S(=O)(c1ccc(F)cc1)N1CCCC1	14	3	1	4	-13	1
CCN(CC)CC(=O)Nc1cccc2c1C(=O)c1ccccc1C2=O	13	-8	-2	-17	-2	-1
Cn1c(=O)c2c(nc(NCc3ccc4c(c3)OCO4)n2Cc2ccc(F)cc2)n(C)c1=O	13	-5	1	22*	-33	1
CN(C)CCCNS(=O)(=O)c1ccc(N2CCC(c3ccc(Cl)cc3)=N2)cc1	16	-20	20*	11	8	5
O=C(N/N=C/c1ccc(Cl)cc1Cl)c1ccc2nc[nH]c2c1	35*	6	1	-8	-26	1
COc1ccc(CNC(=O)c2cc3c(=O)n4cccc(C)c4nc3n(CC3CCCO3)c2=N)cc1 (centres undefined)	30	-3	0	-18	-18	-1
CCN(CC)C(=O)C(Oc1ccc(S(=O)(=O)N2CCCC2)cc1[N+](=O)[O-])c1ccccc1 (centres undefined)	63*	-9	1	0	6	0
CCN(CC)c1ccc(/C=C(\C#N)C(N)=S)cc1	19	-2	1	10	10	4
CCOC(=O)C1=C(C)Nc2ccccc2N/C1=N\S(=O)(=O)c1cccc(Cl)c1	16	-4	2	-29	-30	2
C=CCOc1ccccc1CNCCc1ccc(S(N)(=O)=O)cc1	2	-12	0	-6	-19	0
COc1cc(NC(=O)C2CCCN(S(=O)(=O)c3cccc4nsnc34)C2)cc(OC)c1 (centres undefined)	48*	-5	1	-5	-9	1
CC(CNS(=O)(=O)c1ccccc1)(c1ccccc1)N1CCOCC1 (centres undefined)	10	-7	-1	-16	-19	0
Cc1cc2nsnc2c(S(=O)(=O)N2CCN(C)CC2)c1C	42*	-6	1	-3	-5	0
CNCC(=O)N(CC(C)C)c1c(N)n(CC(C)C)c(=O)[nH]c1=O	-1	-8	1	7	1	1
CC(C)C(NCC(=O)Nc1ccccc1C(=O)NC1CC1)c1ccccc1 (centres undefined)	43*	-11	0	-12	16	7
O=C(Nc1nc2ccccc2s1)C1CCCN1S(=O)(=O)c1ccc(Cl)cc1 (centres undefined)	54*	3	1	-25	0	1
O=C(Cc1ccccc1)NCC(=O)N/N=C/c1ccc([N+](=O)[O-])s1	52*	0	0	-1	-17	0
O=C(COc1ccc(F)cc1Cl)Nc1ccccc1C(=O)N1CCCCC1	25	2	-2	99*	-35	-1
Cc1ccc2nc(-c3ccc(NC(=O)c4ccco4)cc3)[nH]c2c1	13	-7	-1	-5	-13	1
SMILES	OX1R antag-1	OXTR potentiator	OXTR ag	CHO parental Ca	OX1R antag-2	V1R ag counter
CCCSc1nc(N)c(C#N)c(-c2ccc(C)cc2)c1C#N	17	-19	9	41*	5	1
Cc1ccc2c(c1)=C(c1sc(N(C)c3ccc(O)cc3)nc1O)C(=O)N=2	26	-9	-2	1	-6	-2
CN(C)S(=O)(=O)c1cccc(COC(=O)c2cccnc2Cl)c1	38	-15	15	10	17	12
Cc1nn(-c2ccccc2)nc1C(=O)Nc1nnc(C(F)(F)F)s1	41*	-14	11	-3	0	8
CCOc1cc(NC(=S)Nc2ccccc2OC)c(OCC)cc1NC(=O)c1ccccc1C	20	-3	-1	-19	-41	-2
Clc1cccc(CON/C=N/c2ncnc3sccc23)c1	82*	-16	2	-9	2	5
O=c1[nH]c2c(=O)[nH]cnc2nc1-c1ccccc1	40*	0	0	-6	0	1
C=CC[C@@H](CC(=O)N[C@H](CO)Cc1ccccc1)C(=O)N[C@H](COC(=O)[C@@H](CC=C)CC(=O)OC(C)(C)C)Cc1c[nH]c2ccccc12	-1	-8	0	61*	84*	3
COc1ccc(C)cc1NC(=O)C1CCCCN1S(=O)(=O)c1ccccc1 (centres undefined)	66*	2	-2	-28	35	-2
CC(C)(C)CC(=O)Nc1ccc(-c2cn3cccnc3n2)cc1	21	-1	1	15	9	0
O=C(NC(=S)NCc1ccccc1Cl)c1cccs1	29	-8	0	-17	7	1
CN1c2cccc3cccc(c23)N(C)C1c1cccs1	17	-13	-2	-19	-18	-1
CCOC(=O)Cn1c(-c2ccccc2)nc2ccccc2c1=O	75*	-1	-1	-29	15	-1
CN(CC(=O)Nc1ccc(F)cc1)C(=O)CN1C(=O)c2ccccc2C1=O	1	1	1	-1	-1	1
Cc1c(NC(=O)c2ccccc2N(C)S(=O)(=O)c2ccccc2)c(=O)n(-c2ccccc2)n1C	41*	1	0	-11	-12	0
CC(C)[C@H](NC(=O)c1ccccc1)C(=O)Nc1ccc2c(c1)OCO2	0	-8	-2	-5	-8	0
Cc1cc(C)c(N=C2C(=O)Nc3ccccc32)c(C)c1	38*	-4	0	-6	8	1
Cc1ccc(S(=O)(=O)N(C)c2ccc(OCC(=O)Nc3nc4c(ccc5ccccc54)s3)cc2)cc1	9	-1	1	-2	-2	1
CSc1nc(N)nc(SCC(=O)c2ccc(C)cc2)c1C#N	69*	-19	2	-7	6	3
O=C(N/N=C/c1ccccc1C(F)(F)F)c1ccc2nc[nH]c2c1	17	0	1	-6	-2	1

High-throughput results deposited in PubChem BioAssay by The Scripps Research Institute Molecular Screening Center.
